Results published in ChEMBL document CHEMBL1128182, “Synthesis of substituted 1-norbornylamines with antiviral activity” (J Med Chem, 1995).
In brackets after ≈: the same amount, converted by molar mass.

How the values were obtained:
[1] = Minimum toxic concentration against influenza A virus, in MDCK cells from dog kidney; format: ADME, cell-based, Canis lupus familiaris; conditions: read-out: MTC50
Procedure, shortened: (§1)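 MDCK dog kidney cells infected with influenza A. MIC50 is the lowest concentration giving a 50% drop in virus yield. MTC50 is the lowest concentration toxic to 50% of cells. Selectivity index is MTC50 divided by MIC50, in µg/mL terms. Amantadine hydrochloride served as the reference.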

MDCK = experiment: Minimum inhibitory concentration against influenza A virus, in MDCK cells from dog kidney; format: functional; conditions: Canis lupus familiaris; procedure, shortened: as §1
[2] = Minimum toxic concentration against African swine fever virus, in vero monkey kidney cells; format: ADME, cell-based; conditions: chlorocebus sabaeus, read-out: MTC50
[3] = Minimum toxic concentration against herpes simplex virus 2, in vero monkey kidney cells; format: ADME, cell-based; conditions: chlorocebus sabaeus, read-out: MTC50
Vero [4] = experiment: Minimum inhibitory concentration against African swine fever virus, in vero monkey kidney cells; format: functional; conditions: Chlorocebus sabaeus
Vero [5] = experiment: Minimum inhibitory concentration against herpes simplex virus 2, in vero monkey kidney cells; format: functional; conditions: Chlorocebus sabaeus
[6] = […] against African Swine Fever Virus; format: functional
[7] = Ratio of MIC50 to MTC50 against HSV-2; format: functional

Row | SMILES | MCC [1] [µg/mL] | MIC50 (MDCK) [µg/mL] | MCC [2] [µg/mL] | MCC [3] [µg/mL] | MIC50 (Vero [4]) [µg/mL] | MIC50 (Vero [5]) [µg/mL] | Selectivity index [6] | Selectivity index [7]
1 | Cl.NC12CC3CC(CC(C3)C1)C2 [AMANTADINE HYDROCHLORIDE] | 300 | 0.5 |  |  |  |  |  | 
2 | CCNC12CCC(C1)C(C)C2(C)C (stereo not drawn) | 100 | < 10 | 300 | 300 | 25 (≈ 138 µM) | 25 (≈ 138 µM) | 12 | 12
3 | C=C1C2CCC(NCC)(C2)C1(C)C (stereo not drawn) | 100 | 0.1 (≈ 0.558 µM) | 400 | 400 | 30 (≈ 167 µM) | 100 (≈ 558 µM) | 13 | 4
4 | CC1C2CCC(N)(C2)C1(C)C (stereo not drawn) | 50 | 5 (≈ 32.6 µM) | 200 | 200 | 25 (≈ 163 µM) | 25 (≈ 163 µM) | 8 | 8
5 | C=C1C2(NCC)CCC(C2)C1(C)C (stereo not drawn) | 200 | 5 (≈ 27.9 µM) | 300 | 300 | 100 (≈ 558 µM) | 300 (≈ 1670 µM) | 3 | 1
6 | CC1C2(N)CCC(C2)C1(C)C (stereo not drawn) |  |  | 300 | 300 | 30 (≈ 196 µM) | 50 (≈ 326 µM) | 10 | 6
7 | CCNC12CCC(C1)C(C)(C)C2C (stereo not drawn) | 100 | 0.1 (≈ 0.552 µM) | 300 | 300 | 30 (≈ 165 µM) | 75 (≈ 414 µM) | 10 | 4
